Assay results: ChEMBL document CHEMBL5149991 (J Med Chem, 2021)

How the values were obtained:
[1] = molecular target: Muscarinic acetylcholine receptor M3 (Homo sapiens, UniProt P20309); assay: Displacement of [3H]N-methylscopolamine from human muscarinic acetylcholine M3 receptor stably expressed in CHO cells by radioligand competition binding based analysis; format: cell-based
Summary of the method: (§1)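 Whole CHO cells stably expressing hM1–hM5, competed against [3H]N-methylscopolamine. Kd/applied concentrations in nM: M1 0.17/0.2, M2 0.10/0.2, M3 0.12/0.2, M4 0.052/0.1, M5 0.20/0.3.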

D(2) dopamine receptor [2] = molecular target: T1, D(2) dopamine receptor (Homo sapiens, UniProt P14416); assay: Displacement of [3H]N-methylspiperone from human D2 long receptor stably expressed in HEK293T cells co-expressing luciferase and CEK incubated for 140 mins by radioligand competition binding based assay; format: cell-based
T1 sequence (P14416 whole entry): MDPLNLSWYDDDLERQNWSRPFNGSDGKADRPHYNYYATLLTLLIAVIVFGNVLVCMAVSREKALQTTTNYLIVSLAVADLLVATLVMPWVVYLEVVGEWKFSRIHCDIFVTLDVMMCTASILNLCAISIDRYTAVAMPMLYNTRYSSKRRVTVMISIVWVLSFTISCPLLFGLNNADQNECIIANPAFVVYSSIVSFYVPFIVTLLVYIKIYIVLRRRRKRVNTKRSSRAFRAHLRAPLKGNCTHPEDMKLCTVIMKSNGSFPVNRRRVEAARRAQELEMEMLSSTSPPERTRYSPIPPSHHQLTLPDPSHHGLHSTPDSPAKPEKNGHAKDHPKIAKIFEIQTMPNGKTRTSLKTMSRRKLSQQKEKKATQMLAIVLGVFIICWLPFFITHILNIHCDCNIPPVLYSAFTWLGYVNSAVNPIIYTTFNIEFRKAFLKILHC

D(2) dopamine receptor [3] = molecular target: T1, D(2) dopamine receptor; format: functional, cell-based, HEK293T
Histamine H2 receptor = Histamine H2 receptor (Cavia porcellus, UniProt P47747); assay: Agonist activity at histamine H2 receptor in spontaneous beating guinea pig right atrium assessed as increase in heart beat; format: functional, tissue-based, Right cardiac atrium
Sequence of Histamine H2 receptor (P47747 whole entry): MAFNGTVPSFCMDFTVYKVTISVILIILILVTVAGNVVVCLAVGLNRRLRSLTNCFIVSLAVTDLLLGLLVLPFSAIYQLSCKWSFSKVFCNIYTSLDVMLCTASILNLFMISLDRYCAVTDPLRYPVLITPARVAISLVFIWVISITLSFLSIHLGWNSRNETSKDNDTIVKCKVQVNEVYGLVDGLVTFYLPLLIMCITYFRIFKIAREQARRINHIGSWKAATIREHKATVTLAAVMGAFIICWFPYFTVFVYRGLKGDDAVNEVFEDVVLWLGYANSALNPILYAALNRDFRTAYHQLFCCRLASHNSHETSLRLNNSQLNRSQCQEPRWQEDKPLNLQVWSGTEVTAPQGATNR

D(1B) dopamine receptor = D(1B) dopamine receptor (Homo sapiens, UniProt P21918); assay: Displacement of [3H]SCH23390 from human D5 receptor stably expressed in HEK293T cells co-expressing luciferase and CEK incubated for 60 mins by scintillation counting analysis; format: cell-based
Sequence of D(1B) dopamine receptor (P21918 whole entry): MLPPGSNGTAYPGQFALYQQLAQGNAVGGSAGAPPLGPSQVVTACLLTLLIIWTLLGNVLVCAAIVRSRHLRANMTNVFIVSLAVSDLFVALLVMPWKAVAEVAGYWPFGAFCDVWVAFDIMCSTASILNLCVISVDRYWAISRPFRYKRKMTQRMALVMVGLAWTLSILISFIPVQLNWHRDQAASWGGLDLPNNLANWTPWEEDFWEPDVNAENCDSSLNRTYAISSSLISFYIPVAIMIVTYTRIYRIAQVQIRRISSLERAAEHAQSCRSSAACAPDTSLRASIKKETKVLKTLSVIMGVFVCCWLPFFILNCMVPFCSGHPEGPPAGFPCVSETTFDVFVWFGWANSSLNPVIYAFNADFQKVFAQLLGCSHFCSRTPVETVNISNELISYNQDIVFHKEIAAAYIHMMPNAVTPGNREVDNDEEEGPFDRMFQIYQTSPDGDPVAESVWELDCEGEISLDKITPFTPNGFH

[4] = molecular target: T2, Muscarinic acetylcholine receptor M4 (Homo sapiens, UniProt P08173); assay: Displacement of [3H]N-methylscopolamine from human muscarinic acetylcholine M4 receptor stably expressed in CHO cells by radioligand competition binding based analysis; format: cell-based; summary of the method: as §1
T2 sequence (P08173 whole entry): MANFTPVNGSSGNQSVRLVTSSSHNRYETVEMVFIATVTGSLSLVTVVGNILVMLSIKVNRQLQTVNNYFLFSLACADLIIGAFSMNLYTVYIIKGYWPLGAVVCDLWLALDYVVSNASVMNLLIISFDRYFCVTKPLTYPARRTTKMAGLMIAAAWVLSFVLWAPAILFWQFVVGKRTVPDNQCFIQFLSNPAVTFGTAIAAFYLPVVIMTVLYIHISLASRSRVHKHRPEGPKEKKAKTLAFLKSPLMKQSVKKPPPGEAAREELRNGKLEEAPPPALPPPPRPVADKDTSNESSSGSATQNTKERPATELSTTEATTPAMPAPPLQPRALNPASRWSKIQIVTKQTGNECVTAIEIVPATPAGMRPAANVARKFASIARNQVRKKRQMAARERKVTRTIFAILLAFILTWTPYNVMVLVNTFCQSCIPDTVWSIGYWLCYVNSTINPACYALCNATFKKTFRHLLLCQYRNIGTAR

[5] = molecular target: T3, Muscarinic acetylcholine receptor M1 (Homo sapiens, UniProt P11229); assay: Displacement of [3H]N-methylscopolamine from human muscarinic acetylcholine M1 receptor stably expressed in CHO cells by radioligand competition binding based analysis; format: cell-based; summary of the method: as §1
T3 sequence (P11229 whole entry): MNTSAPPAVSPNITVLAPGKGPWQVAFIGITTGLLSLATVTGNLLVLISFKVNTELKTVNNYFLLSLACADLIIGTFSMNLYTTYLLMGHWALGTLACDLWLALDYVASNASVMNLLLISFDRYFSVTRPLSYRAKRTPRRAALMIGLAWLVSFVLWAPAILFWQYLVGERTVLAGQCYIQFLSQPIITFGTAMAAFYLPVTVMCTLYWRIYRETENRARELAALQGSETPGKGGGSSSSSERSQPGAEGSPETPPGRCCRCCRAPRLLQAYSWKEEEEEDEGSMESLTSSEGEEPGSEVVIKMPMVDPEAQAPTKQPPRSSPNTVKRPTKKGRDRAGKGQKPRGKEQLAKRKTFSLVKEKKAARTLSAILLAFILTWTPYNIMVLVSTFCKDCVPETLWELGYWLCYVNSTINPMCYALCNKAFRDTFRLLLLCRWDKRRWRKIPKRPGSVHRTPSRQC

[6] = molecular target: T4, Alpha-2A adrenergic receptor (Homo sapiens, UniProt P08913); assay: Displacement of [3H]RX821002 from human alpha-2A adrenergic receptor […] in HEK293T cell membrane incubated for 2 hrs by scintillation counting analysis; format: cell membranes
T4 sequence (P08913 whole entry): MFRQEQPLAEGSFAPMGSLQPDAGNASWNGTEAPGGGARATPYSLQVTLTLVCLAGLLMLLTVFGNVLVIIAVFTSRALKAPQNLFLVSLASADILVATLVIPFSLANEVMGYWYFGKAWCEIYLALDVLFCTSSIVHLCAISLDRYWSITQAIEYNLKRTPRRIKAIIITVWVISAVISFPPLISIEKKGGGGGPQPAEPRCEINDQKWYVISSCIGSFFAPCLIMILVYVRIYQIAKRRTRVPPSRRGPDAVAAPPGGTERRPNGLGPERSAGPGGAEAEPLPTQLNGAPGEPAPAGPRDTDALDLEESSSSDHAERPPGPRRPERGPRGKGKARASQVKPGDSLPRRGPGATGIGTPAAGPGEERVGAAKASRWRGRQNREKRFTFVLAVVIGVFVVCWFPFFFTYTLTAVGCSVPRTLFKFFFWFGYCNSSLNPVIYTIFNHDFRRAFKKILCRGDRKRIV
Summary of the method: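 Transiently transfected HEK293T membranes in 50 mM Tris, pH 7.4. α2A: 10 μg/well, 0.5 nM [3H]RX821002, nonspecific with 10 μM RX821002. μOR: 6 μg/well, 0.3 nM [3H]diprenorphine, nonspecific with 10 μM naloxone. Ki from IC50 by Cheng–Prusoff.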

Histamine H1 receptor = Histamine H1 receptor (Homo sapiens, UniProt P35367)
Sequence of Histamine H1 receptor (P35367 whole entry): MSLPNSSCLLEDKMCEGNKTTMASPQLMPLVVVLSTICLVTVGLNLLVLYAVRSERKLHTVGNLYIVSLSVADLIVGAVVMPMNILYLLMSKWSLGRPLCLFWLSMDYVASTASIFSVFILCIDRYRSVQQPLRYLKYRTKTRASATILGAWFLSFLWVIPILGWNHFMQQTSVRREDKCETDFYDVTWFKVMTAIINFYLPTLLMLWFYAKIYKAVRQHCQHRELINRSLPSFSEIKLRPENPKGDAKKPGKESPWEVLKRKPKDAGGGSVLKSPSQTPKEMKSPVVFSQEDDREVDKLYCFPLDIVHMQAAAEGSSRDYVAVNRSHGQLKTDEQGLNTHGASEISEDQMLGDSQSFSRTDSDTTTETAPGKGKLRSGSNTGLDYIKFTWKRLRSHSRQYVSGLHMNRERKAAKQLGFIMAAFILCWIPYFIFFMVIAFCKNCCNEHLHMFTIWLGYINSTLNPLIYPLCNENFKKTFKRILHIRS

[7] = molecular target: T5, 5-hydroxytryptamine receptor 1A (Homo sapiens, UniProt P08908); assay: Displacement of […] from human 5HT1A stably expressed in HEK293T cell membrane incubated for 2 hrs by scintillation counting analysis; format: cell membranes
T5 sequence (P08908 whole entry): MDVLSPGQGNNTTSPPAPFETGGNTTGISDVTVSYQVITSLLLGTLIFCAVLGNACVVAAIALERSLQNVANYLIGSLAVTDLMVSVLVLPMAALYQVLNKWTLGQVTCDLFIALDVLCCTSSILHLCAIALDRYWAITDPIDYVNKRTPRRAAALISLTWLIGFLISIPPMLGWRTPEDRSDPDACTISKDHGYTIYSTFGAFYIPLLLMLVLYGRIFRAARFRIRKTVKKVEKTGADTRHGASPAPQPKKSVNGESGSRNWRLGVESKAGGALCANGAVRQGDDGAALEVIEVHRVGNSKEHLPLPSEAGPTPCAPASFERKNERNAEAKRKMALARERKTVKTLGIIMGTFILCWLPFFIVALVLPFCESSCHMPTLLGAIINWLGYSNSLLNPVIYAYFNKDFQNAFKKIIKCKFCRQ

D(1A) dopamine receptor = D(1A) dopamine receptor (Homo sapiens, UniProt P21728); assay: Displacement of [3H]SCH23390 from human D1 receptor stably expressed in HEK293T cells co-expressing luciferase and CEK incubated for 60 mins by scintillation counting analysis; format: cell-based
Sequence of D(1A) dopamine receptor (P21728 whole entry): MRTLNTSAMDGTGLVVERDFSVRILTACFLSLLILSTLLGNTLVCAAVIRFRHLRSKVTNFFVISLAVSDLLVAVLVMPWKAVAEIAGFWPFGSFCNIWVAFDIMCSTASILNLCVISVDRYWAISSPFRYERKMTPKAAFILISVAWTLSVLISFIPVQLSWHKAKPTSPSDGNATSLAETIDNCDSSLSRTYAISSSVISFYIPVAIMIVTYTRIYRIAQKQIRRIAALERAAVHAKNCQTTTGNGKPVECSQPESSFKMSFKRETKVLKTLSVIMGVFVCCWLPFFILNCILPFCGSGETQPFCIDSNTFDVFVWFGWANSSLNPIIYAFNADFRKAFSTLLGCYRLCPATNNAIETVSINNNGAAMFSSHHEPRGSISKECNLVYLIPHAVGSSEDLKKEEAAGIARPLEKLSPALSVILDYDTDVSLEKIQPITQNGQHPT

Sequence of Muscarinic acetylcholine receptor M3 (P20309 whole entry): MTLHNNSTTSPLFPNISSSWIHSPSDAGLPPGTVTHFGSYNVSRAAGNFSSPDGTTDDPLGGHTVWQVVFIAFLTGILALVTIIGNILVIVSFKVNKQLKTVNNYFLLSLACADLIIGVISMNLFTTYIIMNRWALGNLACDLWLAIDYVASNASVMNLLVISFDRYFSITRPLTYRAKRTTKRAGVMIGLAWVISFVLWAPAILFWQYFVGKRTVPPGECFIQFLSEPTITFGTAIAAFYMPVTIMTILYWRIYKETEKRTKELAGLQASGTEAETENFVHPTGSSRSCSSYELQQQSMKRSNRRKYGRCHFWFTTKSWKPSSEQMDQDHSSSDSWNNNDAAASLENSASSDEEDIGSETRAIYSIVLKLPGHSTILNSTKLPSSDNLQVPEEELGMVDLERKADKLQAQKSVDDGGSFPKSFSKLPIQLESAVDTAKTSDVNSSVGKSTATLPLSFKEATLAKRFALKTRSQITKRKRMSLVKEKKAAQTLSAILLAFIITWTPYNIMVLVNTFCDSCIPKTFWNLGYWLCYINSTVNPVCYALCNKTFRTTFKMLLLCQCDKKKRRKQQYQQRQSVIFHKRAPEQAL

SMILES	Kd [1]	pKi [1]	Ki (D(2) dopamine receptor [2])	EC50 (D(2) dopamine receptor [3])	EC50 (Histamine H2 receptor)	Kd (D(1B) dopamine receptor)	pKi (D(1B) dopamine receptor)	Kd [4]	pKi [4]	Kd [5]	pKi [5]	Kd [6]	pKi [6]	Kd (Histamine H1 receptor)	Ki (Histamine H1 receptor)	Kd [7]	pKi [7]	Kd (D(1A) dopamine receptor)	Ki (D(1A) dopamine receptor)
C[C@@H](NC(=O)/N=C(\N)NCCCc1ncn[nH]1)c1ccccc1	0.12 nM	< 5	> 10000 nM	> 10000 nM	38 nM	0.24 nM	4.62	0.052 nM	> 5	0.17 nM	< 5	0.6 nM	6.07	4.5 nM	7940 nM	0.08 nM	4.29	0.23 nM	2190 nM
CCCCCNC(=O)/N=C(\N)NCCCc1nnc(N)s1.O=C(O)C(F)(F)F.O=C(O)C(F)(F)F	0.12 nM	< 5	9550 nM	> 10000 nM	5.62 nM	0.24 nM	4.46	0.052 nM	< 5	0.17 nM	< 5	0.6 nM	5.31	4.5 nM	6460 nM	0.08 nM	4.49	0.23 nM	2450 nM
N/C(=N\C(=O)NCc1ccccc1)NCCCc1nnc(N)s1	0.12 nM	< 5	6310 nM	> 10000 nM	1.32 nM	0.24 nM	4.95	0.052 nM	> 5.5	0.17 nM	< 5	0.6 nM	5.9	4.5 nM	5370 nM	0.08 nM	4.56	0.23 nM	1380 nM
CCCCCNC(=O)/N=C(\N)NCCCc1sc(N)nc1C	0.12 nM	< 5	–	–	–	0.24 nM	5.4	0.052 nM	< 5	0.17 nM	< 5	0.6 nM	6.05	–	–	0.08 nM	5.18	0.23 nM	257 nM
